Test results from ChEMBL document CHEMBL4270594, “Design, synthesis and pharmacological evaluation of new 3-(1H-benzimidazol-2-yl)quinolin-2(1H)-one derivatives as potential antitumor agents” (Eur J Med Chem, 2018).
Activity calls are given as the source filed them. No cut-off for these calls is given here.

Legend:
[1] = tested on: Mus musculus; experiment: Upregulation of Bax protein expression in tumor tissues of Balb/c nude mouse xenografted with human Bel7404 cells at 25 to 50 mg/kg, ip bid for 20 days measured on day 21 by Western blot analysis; type: functional, organism-based
[2] = tested on: Mus musculus; experiment: Toxicity in Balb/c nude mouse xenografted with human Bel7404 cells assessed as change in body weight at 25 to 50 mg/kg, ip bid for 20 days; type: organism-based; conditions: in vivo, 480 h
[3] = tested on: BEL-7404 tumor cell line; experiment: Antitumor activity against human Bel7404 cells xenografted in Balb/c nude mouse assessed as tumor growth inhibition at 50 mg/kg, ip bid for 20 days measured on day 21 post last dose relative to control; type: functional; conditions: BEL-7404, ip, read-out: TGI
[4] = tested on: BEL-7404 tumor cell line; experiment: Cell cycle arrest in human Bel7404 cells assessed as accumulation at G1-phase at 9 uM after 48 hrs by propidium iodide staining based flow cytometry (reference value: 59.16%); type: functional
[5] = tested on: Mus musculus; experiment: Effect on caspase-3 protein expression in tumor tissues of Balb/c nude mouse xenografted with human Bel7404 cells at 25 to 50 mg/kg, ip bid for 20 days measured on day 21 by Western blot analysis; type: functional, organism-based
[6] = tested on: Mus musculus; experiment: Downregulation of APAF-1 protein expression in tumor tissues of Balb/c nude mouse xenografted with human Bel7404 cells at 25 to 50 mg/kg, ip bid for 20 days measured on day 21 by Western blot analysis; type: functional, organism-based
[7] = tested on: HepG2; experiment: Cell cycle arrest in human HepG2 cells assessed as accumulation at G1-phase at 10 uM after 48 hrs by propidium iodide staining based flow cytometry (reference value: 50.47%); type: functional
[8] = tested on: HepG2; experiment: Cell cycle arrest in human HepG2 cells assessed as accumulation at G2/M phase after 48 hrs by propidium iodide staining based flow cytometry; type: functional
[9] = tested on: HepG2; experiment: Downregulation of Cyclin-B1 protein expression in human HepG2 cells at 6 to 10 uM after 12 hrs by Western blot analysis; type: functional, cell-based
[10] = tested on: HepG2; experiment: Induction of apoptosis in human HepG2 cells after 24 hrs by Annexin V-FITC/ propidium iodide staining based flow cytometry; type: functional, cell-based
[11] = tested on: HepG2; experiment: Induction of apoptosis in human HepG2 cells assessed as necrotic cells at 10 uM after 24 hrs by Annexin V-FITC/ propidium iodide staining based flow cytometry (reference value: 0.28%); type: functional
[12] = tested on: HepG2; experiment: Induction of apoptosis in human HepG2 cells assessed as early apoptotic cells at 8 uM after 24 hrs by Annexin V-FITC/ propidium iodide staining based flow cytometry (reference value: 6.5%); type: functional
[13] = tested on: HepG2; experiment: Cell cycle arrest in human HepG2 cells assessed as accumulation at S-phase at 6 uM after 48 hrs by propidium iodide staining based flow cytometry (reference value: 30.49%); type: functional
[14] = tested on: HepG2; experiment: Induction of ROS in human HepG2 cells at 6 to 10 uM by DCFH-DA staining based fluorescence microscopic method; type: functional, cell-based
[15] = tested on: HepG2; experiment: Downregulation of Bcl2 protein expression in human HepG2 cells at 6 to 10 uM after 12 hrs by Western blot analysis; type: functional, cell-based
[16] = tested on: HepG2; experiment: Downregulation of CDK1 protein expression in human HepG2 cells at 6 to 10 uM after 12 hrs by Western blot analysis; type: functional, cell-based
[17] = tested on: HepG2; experiment: Induction of apoptosis in human HepG2 cells assessed as early apoptotic cells at 10 uM after 24 hrs by Annexin V-FITC/ propidium iodide staining based flow cytometry (reference value: 6.5%); type: functional
[18] = tested on: HepG2; experiment: Cell cycle arrest in human HepG2 cells assessed as accumulation at G2-phase at 6 uM after 48 hrs by propidium iodide staining based flow cytometry (reference value: 19.04%); type: functional
[19] = tested on: HepG2; experiment: Induction of apoptosis in human HepG2 cells assessed as live cells at 6 uM after 24 hrs by Annexin V-FITC/ propidium iodide staining based flow cytometry (reference value: 91.31%); type: functional
[20] = tested on: HepG2; experiment: Cell cycle arrest in human HepG2 cells assessed as accumulation at S-phase at 8 uM after 48 hrs by propidium iodide staining based flow cytometry (reference value: 30.49%); type: functional
[21] = tested on: HepG2; experiment: Induction of ROS in human HepG2 cells at 6 to 10 uM by DAPI staining based fluorescence microscopic method; type: functional, cell-based
[22] = tested on: HepG2; experiment: Upregulation of Bax protein expression in human HepG2 cells at 6 to 10 uM after 12 hrs by Western blot analysis; type: functional, cell-based
How it was run: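 HepG2 cell lysates after compound treatment analyzed by western blot for the target protein, compared with untreated negative control.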

[23] = tested on: HepG2; experiment: Induction of apoptosis in human HepG2 cells assessed as pycnosis at 6 to 10 uM after 12 hrs by acridine orange/ethidium bromide staining based fluorescence microscopic method; type: functional, cell-based
How it was run: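 HepG2 cells stained with acridine orange/ethidium bromide and examined by fluorescence microscopy; nuclei scored as yellow/green or orange, with pycnosis, membrane blebbing and cell budding taken as apoptotic morphology.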

[24] = tested on: Mus musculus; experiment: Upregulation of PARP protein expression in tumor tissues of Balb/c nude mouse xenografted with human NCI-H460 cells at 25 to 50 mg/kg, ip bid for 13 days measured on day 14 by Western blot analysis; type: functional, organism-based
How it was run: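 Tumors from NCI-H460 xenografted BALB/c nude mice (25 or 50 mg/kg, vehicle 5% DMSO in saline) collected at day 14; protein levels in tumor tissue determined by western blot versus vehicle control.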

[25] = tested on: HepG2; experiment: Cell cycle arrest in human HepG2 cells assessed as accumulation at G2-phase at 10 uM after 48 hrs by propidium iodide staining based flow cytometry (reference value: 19.04%); type: functional
[26] = tested on: HepG2; experiment: Induction of apoptosis in human HepG2 cells assessed as necrotic cells at 8 uM after 24 hrs by Annexin V-FITC/ propidium iodide staining based flow cytometry (reference value: 0.28%); type: functional

O=c1[nH]c2cc3c(cc2cc1-c1nc2cc(Cl)ccc2[nH]1)OCO3
Activity [1]: inactive
Activity [2]: Non-Toxic
inhibition in vivo at 50 mg/kg [3]: 44.9%
Activity [4]: 45.76%
Activity [5]: inactive
Activity [6]: Active

O=c1[nH]c2ccccc2cc1-c1nc2cc(Cl)ccc2[nH]1
Activity [7]: 23.66%
Activity [8]: Dose-dependent effect
Activity [9]: Active
Activity [10]: Dose-dependent effect
Activity [11]: 0.45%
Activity [12]: 35.9%
Activity [13]: 29.48%
Activity [14]: Active
Activity [15]: Active
Activity [16]: Active
Activity [17]: 45.57%
Activity [18]: 39%
Activity [19]: 68.62%
Activity [20]: 29.19%
Activity [21]: Active
Activity [22]: Active
Activity [23]: Active
Activity [24]: Active
Activity [25]: 49.1%
Activity [26]: 0.32%
